In ChEMBL document CHEMBL4152184, “NB 06: From a simple lysosomotropic aSMase inhibitor to tools for elucidating the role of lysosomes in signaling apoptosis and LPS-induced inflammation” (Eur J Med Chem, 2018):
The source made the active and inactive calls. No cut-off for these calls is given here.

How the values were obtained:
MONO-MAC-6 [1] = assay: Upregulation of IL23A mRNA expression level in human MONO-MAC-6 cells at 5 uM incubated for 30 mins measured after 4 hrs by qRT-PCR method relative to control; type: functional
MONO-MAC-6 [2] = assay: Downregulation of ICAM1 mRNA expression level in human MONO-MAC-6 cells at 5 uM incubated for 30 mins measured after 6 hrs by oligonucleotide array hybridization assay relative to control; type: functional
Summary of the method: (§1)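 Total RNA was isolated, transcribed and labeled with DY-647 dye, then co-hybridized with DY-548-labeled cDNA from untreated cells on an inflammation oligonucleotide chip (780 gene probes). Differential expression >1.5 was taken as significant.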

MONO-MAC-6 [3] = assay: Upregulation of PTGS2 mRNA expression level in LPS-stimulated human MONO-MAC-6 cells at 5 uM preincubated for 30 mins followed by LPS stimulation measured after 4 hrs by oligonucleotide array hybridization assay (reference value: 5.29); type: functional
MONO-MAC-6 [4] = assay: Downregulation of CXCL3 mRNA expression level in LPS-stimulated human MONO-MAC-6 cells at 5 uM preincubated for 30 mins followed by LPS stimulation measured after 1 hr by oligonucleotide array hybridization assay (reference value: 1.18); type: functional; summary of the method: as §1
[5] = target: T1, Acid ceramidase (Homo sapiens) (UniProt Q13510); assay: Inhibition of exogenous C6-ceramid-stimulated acid ceramidase in human PBMC assessed as ratio of C24:1-ceramide/lipid phosphate level at 10 uM preincubated for 30 mins followed by C6-ceramid stimulation measured after 4 hrs by HPLC method (reference value: 2.65); type: cell-based
T1 sequence (whole entry): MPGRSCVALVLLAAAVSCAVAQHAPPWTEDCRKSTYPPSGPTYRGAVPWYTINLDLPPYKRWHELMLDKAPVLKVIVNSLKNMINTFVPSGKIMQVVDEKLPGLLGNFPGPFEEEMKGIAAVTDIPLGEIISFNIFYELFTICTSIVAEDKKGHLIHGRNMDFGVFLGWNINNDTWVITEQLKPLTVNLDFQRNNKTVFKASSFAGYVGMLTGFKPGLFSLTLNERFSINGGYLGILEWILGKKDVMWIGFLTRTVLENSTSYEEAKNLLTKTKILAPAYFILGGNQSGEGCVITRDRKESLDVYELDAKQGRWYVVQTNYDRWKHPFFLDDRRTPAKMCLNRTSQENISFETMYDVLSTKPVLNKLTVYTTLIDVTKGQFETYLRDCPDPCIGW
Summary of the method: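 Human macrophages from primary culture were preincubated 30 min with 10 µM compound. They were then stimulated 4 h with mmLDL (54 µg/mL), TNFalpha (3 ng/mL) or exogenous C6-ceramide (10 µM), or left unstimulated. Individual ceramide species (C16 and C24:1) were quantified in the cell lipid extracts.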

MONO-MAC-6 [6] = assay: Downregulation of CXCL2 mRNA expression level in human MONO-MAC-6 cells at 5 uM incubated for 30 mins measured after 6 hrs by oligonucleotide array hybridization assay relative to control; type: functional; summary of the method: as §1
MONO-MAC-6 [7] = assay: Downregulation of CCL4 mRNA expression level in human MONO-MAC-6 cells at 5 uM incubated for 30 mins measured after 2 hrs by oligonucleotide array hybridization assay relative to control; type: functional; summary of the method: as §1
MONO-MAC-6 [8] = assay: Upregulation of CXCL10 mRNA expression level in LPS-stimulated human MONO-MAC-6 cells at 5 uM preincubated for 30 mins followed by LPS stimulation measured after 4 hrs by oligonucleotide array hybridization assay (reference value: 3.07); type: functional
MONO-MAC-6 [9] = assay: Downregulation of TNFalpha mRNA expression level in human MONO-MAC-6 cells at 5 uM incubated for 30 mins measured after 2 hrs by qRT-PCR method relative to control; type: functional
MONO-MAC-6 [10] = assay: Upregulation of ICAM1 mRNA expression level in LPS-stimulated human MONO-MAC-6 cells at 5 uM preincubated for 30 mins followed by LPS stimulation measured after 6 hrs by oligonucleotide array hybridization assay (reference value: 2.90); type: functional
MONO-MAC-6 [11] = assay: Upregulation of TNFalpha mRNA expression level in LPS-stimulated human MONO-MAC-6 cells at 5 uM preincubated for 30 mins followed by LPS stimulation measured after 4 hrs by qRT-PCR method (reference value: 4.32); type: functional
MONO-MAC-6 [12] = assay: Upregulation of CXCL2 mRNA expression level in LPS-stimulated human MONO-MAC-6 cells at 5 uM preincubated for 30 mins followed by LPS stimulation measured after 4 hrs by qRT-PCR method (reference value: 16.41); type: functional
[13] = target: T2, Sphingomyelin phosphodiesterase (Homo sapiens) (UniProt P17405); assay: Inhibition of mmLDL-stimulated acid sphingomyelinase in human PBMC lysates at 2 to 50 uM preincubated for 30 mins followed by mmLDL stimulation measured after 4 hrs by YO-PRO-1/Hoechst 33342 staining based assay
T2 sequence (whole entry): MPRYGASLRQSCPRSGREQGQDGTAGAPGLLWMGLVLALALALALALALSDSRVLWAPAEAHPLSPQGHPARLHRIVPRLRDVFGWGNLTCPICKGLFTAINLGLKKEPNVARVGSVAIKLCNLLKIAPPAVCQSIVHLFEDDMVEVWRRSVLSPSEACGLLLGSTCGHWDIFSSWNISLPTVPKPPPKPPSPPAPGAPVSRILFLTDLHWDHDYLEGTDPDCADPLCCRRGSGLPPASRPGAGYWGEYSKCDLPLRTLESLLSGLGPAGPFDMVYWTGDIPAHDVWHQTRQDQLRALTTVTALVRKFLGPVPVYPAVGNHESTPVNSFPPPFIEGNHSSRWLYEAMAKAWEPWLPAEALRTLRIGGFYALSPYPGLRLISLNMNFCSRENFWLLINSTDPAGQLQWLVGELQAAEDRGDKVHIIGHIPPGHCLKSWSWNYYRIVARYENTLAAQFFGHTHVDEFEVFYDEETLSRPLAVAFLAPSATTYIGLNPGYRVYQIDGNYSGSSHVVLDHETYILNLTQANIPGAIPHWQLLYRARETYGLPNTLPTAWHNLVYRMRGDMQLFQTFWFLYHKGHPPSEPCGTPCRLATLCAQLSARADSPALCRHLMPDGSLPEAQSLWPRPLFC

MONO-MAC-6 [14] = assay: Upregulation of CCL20 mRNA expression level in LPS-stimulated human MONO-MAC-6 cells at 5 uM preincubated for 30 mins followed by LPS stimulation measured after 4 hrs by oligonucleotide array hybridization assay (reference value: 10.69); type: functional
MONO-MAC-6 [15] = assay: Downregulation of TNFalpha mRNA expression level in human MONO-MAC-6 cells at 5 uM incubated for 30 mins measured after 6 hrs by qRT-PCR method relative to control; type: functional
MONO-MAC-6 [16] = assay: Upregulation of CXCL2 mRNA expression level in human MONO-MAC-6 cells at 5 uM incubated for 30 mins measured after 2 hrs by oligonucleotide array hybridization assay relative to control; type: functional
MONO-MAC-6 [17] = assay: Downregulation of PTGS2 mRNA expression level in human MONO-MAC-6 cells at 5 uM incubated for 30 mins measured after 6 hrs by oligonucleotide array hybridization assay relative to control; type: functional; summary of the method: as §1
MONO-MAC-6 [18] = assay: Upregulation of CXCL2 mRNA expression level in LPS-stimulated human MONO-MAC-6 cells at 5 uM preincubated for 30 mins followed by LPS stimulation measured after 2 hrs by qRT-PCR method (reference value: 4.77); type: functional

## COc1ccc(CCN(C)CCCn2c3ccccc3c3ccccc32)cc1
MONO-MAC-6 [1]
  fold change (FC): 1.39
MONO-MAC-6 [2]
  fold change (FC): 1.79
MONO-MAC-6 [3]
  fold change (FC): 4.07
MONO-MAC-6 [4]
  fold change (FC): 1.24
[5]
  Ratio: 2.65
MONO-MAC-6 [6]
  fold change (FC): 5.44
MONO-MAC-6 [7]
  fold change (FC): 1.05
MONO-MAC-6 [8]
  fold change (FC): 1.01
MONO-MAC-6 [9]
  fold change (FC): 3.78
MONO-MAC-6 [10]
  fold change (FC): 1.15
MONO-MAC-6 [11]
  fold change (FC): 1.37
MONO-MAC-6 [12]
  fold change (FC): 8.28
[13]
  inhibition: Active
MONO-MAC-6 [14]
  fold change (FC): 4.54
MONO-MAC-6 [15]
  fold change (FC): 2.08
MONO-MAC-6 [16]
  fold change (FC): 1.11
MONO-MAC-6 [17]
  fold change (FC): 2.23
MONO-MAC-6 [18]
  fold change (FC): 5.03
